Where two headings read alike, the source gives them in different places.
Legend:
[1] = target: T1, human norepinephrine transporter (hNET) (Homo sapiens, UniProt P23975); experiment: Saturation transport kinetics assays with intact C6-hNET cells; assay type: cell-based; details: for Km / Vmax: intact C6-hNET cells, 5 min, 37 °C, mean ± SD, n = 4 or 5
[2] = target: T1, human norepinephrine transporter (hNET); experiment: Competitive inhibition of [^3H]mazindol binding to C6-hNET cell membranes
Method in brief: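 Rat C6 glioma cells stably expressing human NET were Dounce-homogenized, and membranes were pelleted at 100,000 × g and resuspended in 50 mM Tris, 120 mM NaCl, 5 mM KCl, pH 7.4. Each assay used 70–100 μg protein. Radioligand was [3H]mazindol, with desipramine defining nonspecific binding. Ten inhibitor concentrations were run in quadruplicate and normalized to % specific binding. A one-site competition fit gave IC50, converted to Ki by Cheng-Prusoff using the mean saturation KD.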

[3] = earlier studies, reference not given; cited from earlier work
[4] = tested on: norepinephrine transporter (NET); details: isolated rat heart, cited from earlier work
[5] = tested on: norepinephrine transporter (NET); experiment: NET transport kinetics / neuronal uptake in isolated perfused rat hearts; details: isolated rat heart, ratio of Vmax and Km estimates
[6] = target: T1, human norepinephrine transporter (hNET); experiment: Saturation binding assays with [^3H]mazindol and C6-hNET membranes; details: C6-hNET cell membranes, n = 4
Method in brief: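 The membranes were C6-hNET cell membranes, 100,000 × g pellets in 50 mM Tris/120 mM NaCl/5 mM KCl, pH 7.4, from different batches. Protein was measured by Lowry with BSA standards. Eight [3H]mazindol concentrations (0.25–25 nM) were tested, with specific binding in triplicate at each. A one-site binding nonlinear fit gave KD (nM) and Bmax (fmol/mg protein).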

[7] = [^3H]mazindol, homogenized C6-hNET cell membranes, Cheng-Prusoff, mean ± SD, n = 4 or 5

T1 sequence (P23975 whole entry): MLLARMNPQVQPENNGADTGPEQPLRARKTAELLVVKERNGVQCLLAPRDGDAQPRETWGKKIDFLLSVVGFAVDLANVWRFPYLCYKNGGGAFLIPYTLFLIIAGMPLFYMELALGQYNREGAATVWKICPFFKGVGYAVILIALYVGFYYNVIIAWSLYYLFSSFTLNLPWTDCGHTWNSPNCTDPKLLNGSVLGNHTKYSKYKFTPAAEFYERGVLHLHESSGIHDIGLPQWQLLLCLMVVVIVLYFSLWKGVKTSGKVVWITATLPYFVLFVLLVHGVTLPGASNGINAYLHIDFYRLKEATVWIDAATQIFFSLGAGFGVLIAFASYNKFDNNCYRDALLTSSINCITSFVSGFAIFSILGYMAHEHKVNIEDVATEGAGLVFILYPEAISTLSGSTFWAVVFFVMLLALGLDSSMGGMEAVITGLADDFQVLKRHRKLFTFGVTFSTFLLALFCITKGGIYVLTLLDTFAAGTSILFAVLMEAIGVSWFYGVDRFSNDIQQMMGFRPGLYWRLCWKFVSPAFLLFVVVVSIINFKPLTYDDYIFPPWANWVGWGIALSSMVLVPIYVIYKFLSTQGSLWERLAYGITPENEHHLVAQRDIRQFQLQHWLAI

## N=C(N)NCC(O)c1cccc(O)c1 (single isomer, unassigned; (-)) [GMO, (−)-N-[^11C]guanyl-meta-octopamine]
[1]
  Km: 4.43 ± 0.31 µM
[2]; [7]
  Ki: 20.3 ± 2.5 µM

## N=[11C](N)NCC(O)c1cccc(O)c1 (single isomer, unassigned; (-)) [GMO, (−)-N-[^11C]guanyl-meta-octopamine]
[1]; C6-hNET cells, comparator MHPG
  Km increase relative to MHPG: 6 fold
  Vmax decrease relative to MHPG: 30%
  Vmax/Km ratio slower than for MHPG: ~ 9 times slower
[1]
  Vmax: 5.57 ± 0.30 pmol/min/mg protein

## N=C(N)NCCc1ccc(F)c(O)c1 [4F-MHPG, [^11C]4-fluoro-meta-hydroxyphenethylguanidine]
[1]; C6-hNET cells, comparator MHPG
  Km increase relative to MHPG: 5 fold
[1]
  Km: 2.57 ± 0.35 µM
  Vmax: 7.46 ± 0.64 pmol/min/mg protein
[2]; [7]
  Ki: 5.6 ± 0.5 µM

## N=C(N)NCCc1cc(O)ccc1F [6F-MHPG, [^11C]6-fluoro-meta-hydroxyphenethylguanidine]
[1]
  Km: 2.86 ± 0.43 µM
[2]; [7]
  Ki: 17.7 ± 0.5 µM

## N=[11C](N)NCCc1cc(O)ccc1F [6F-MHPG, [^11C]6-fluoro-meta-hydroxyphenethylguanidine]
[1]; C6-hNET cells, comparator MHPG
  Km increase relative to MHPG: ~ 5 fold
  Vmax decrease relative to MHPG: ~ 50%
  Vmax/Km as percentage of the value for MHPG: ~ 12%
[1]
  Vmax: 4.06 ± 0.66 pmol/min/mg protein

## CNC[C@H](O)c1ccc(O)c(O)c1 [EPI, [^11C]-(−)-epinephrine]
[1]; C6-hNET cells, comparator NE
  Km increase relative to NE: 11 fold
[3]
  log P: −1.30
[2]
  Ki: 68.4 ± 7.6 µM

## NC(N)=NCc1cccc(Br)c1 [MBBG, [^76Br]-meta-bromobenzylguanidine]
[4]; ref Raffel et al. [16]
  Km: 0.11 ± 0.03 µM

## NC(N)=NCc1cccc([76Br])c1 [MBBG, [^76Br]-meta-bromobenzylguanidine]
[4]; ref Raffel et al. [16]
  Vmax: 0.33 ± 0.10 nmol/min/g wet
[5]; ref Raffel et al. [16]
  Vmax/Km ratio: 3.0 ± 1.2 ml/min/g wet

## N=C(N)NCCc1cccc(O)c1 [MHPG, [^11C]meta-hydroxyphenethylguanidine]
[1]
  Km: 0.73 ± 0.2 µM
[2]; [7]
  Ki: 4.9 ± 0.5 µM

## N=[11C](N)NCCc1cccc(O)c1 [MHPG, [^11C]meta-hydroxyphenethylguanidine]
[1]; C6-hNET cells, comparator PHPG
  Vmax relative to PHPG: 2.4 times higher
[1]
  Vmax: 7.83 ± 1.73 pmol/min/mg protein

## N=C(N)NCc1cccc(I)c1 [MIBG, [^131I]metaiodobenzylguanidine]
[4]; ref DeGrado et al. [15]
  Km: 0.052 µM

## N=C(N)NCc1cccc([131I])c1 [MIBG, [^131I]metaiodobenzylguanidine]
[4]; ref DeGrado et al. [15]
  Vmax: 0.23 nmol/min/g wet
[5]; ref DeGrado et al. [15]
  Vmax/Km ratio: 4.4 ml/min/g wet

## NC[C@H](O)c1ccc(O)c(O)c1 [NE, [^3H]-(−)-norepinephrine]
[4]; ref Iversen [14]
  Km: 0.27 µM
  Vmax: 1.18 ± 0.12 nmol/min/g wet

## N=C(N)NCCc1ccc(O)cc1 [PHPG, [^11C]para-hydroxyphenethylguanidine]
[1]
  Km: 0.52 ± 0.06 µM
[2]; [7]
  Ki: 1.9 ± 0.2 µM

## N=[11C](N)NCCc1ccc(O)cc1 [PHPG, [^11C]para-hydroxyphenethylguanidine]
[1]
  Vmax: 3.31 ± 0.40 pmol/min/mg protein

## OC1(c2ccc(Cl)cc2)c2ccccc2C2=NCCN21 (stereo not drawn) [[^3H]mazindol, [4′-^3H]Mazindol]
[6]
  Bmax: 457 ± 31 fmol/mg protein
  Kd: 0.0012 µM

## [^3H]dopamine [DA]
[1]
  Km: 0.24 ± 0.04 µM
  Vmax: 2.91 ± 0.47 pmol/min/mg protein
[4]; ref Hellmann et al. [11]
  Km: 0.69 µM
  Vmax: 1.45 nmol/min/g wet
[5]; ref Hellmann et al. [11]
  Vmax/Km ratio: 2.10 ml/min/g wet

## [^11C]-(−)-meta- hydroxyephedrine
[1]
  Km: 0.48 ± 0.08 µM
  Vmax: 5.43 ± 0.71 pmol/min/mg protein
[3]
  log P: 0.3
[2]; [7]
  Ki: 43.2 ± 1.8 µM
